# From ChEMBL document CHEMBL4350963, “Discovery and Lead-Optimization of 4,5-Dihydropyrazoles as Mono-Kinase Selective, Orally Bioavailable and Efficacious Inhibitors of Receptor Interacting Protein 1 (RIP1) Kinase” (J Med Chem, 2019)
# What was measured:
# [1] = Chromatographic hydrophobicity index, log D of the compound at pH 7.4 by reverse-phase HPLC analysis; assay type: physicochemical; details: buffer
# How it was run: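 Log D at pH 7.4 was calculated from the retention time on a fast-gradient reverse-phase HPLC run.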
# [2] = Cmax in rat at 2 mg/kg, po; assay type: ADME, organism-based; design: dose 2 mg/kg, route oral; details: in vivo
# How it was run: (§1)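 Rat pharmacokinetics: the iv arm was dosed at 1 mg/kg in 5% DMSO/20% Cavitron aqueous solution. The oral arm was dosed at 2 mg/kg in 5% DMSO/6% Cavitron aqueous solution. Bioavailability was calculated non-crossover, from average exposures in separate oral and iv studies.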
# [3] = AUC (0 to infinity) in rat at 2 mg/kg, po; assay type: ADME, organism-based; design: dose 2 mg/kg, route oral, time infinity; details: in vivo; how it was run: as §1
# [4] = Tmax in rat at 2 mg/kg, po; assay type: ADME, organism-based; details: in vivo
# [5] = AUC (0 to infinity) in rat at 1 mg/kg, iv; assay type: ADME, organism-based; design: dose 1 mg/kg, time infinity, route intravenous; details: in vivo; how it was run: as §1
# [6] = Volume of distribution at steady state in rat at 1 mg/kg, iv; assay type: ADME, organism-based; details: in vivo, read-out: Vdss
# [7] = Oral bioavailability in rat at 2 mg/kg; assay type: ADME, organism-based; details: in vivo
# [8] = Solubility of the compound in fasted state simulated intestinal fluid measured after 4 hrs using crystalline sample; assay type: physicochemical
# [9] = Unbound brain to blood concentration ratio in C57BL/6 mouse at 9.6 to 96 mg/kg/day added to chow pellets; assay type: ADME, organism-based; details: po, read-out: K(p,uu,brain)
# [10] = Time at which mouse plasma concentration stays above in vitro IC50 for RIP1 in mouse L929 cells assessed as reduction in TNFalpha/QVD-Oph-induced necroptosis in mouse at 10 mg/kg/day added to chow pellets; assay type: ADME, organism-based; details: in vivo
# [11] = Time at which mouse plasma concentration stays above in vitro IC90 for RIP1 in mouse L929 cells assessed as reduction in TNFalpha/QVD-Oph-induced necroptosis in mouse at 100 mg/kg/day added to chow pellets; assay type: ADME, organism-based; details: in vivo
SMILES,chromatographic logD [1],also measured
O=C(C1CCC1)N1N=CCC1c1ccccc1 (stereo unspecified),4.7,–
Cc1ccc(C2CC=NN2C(=O)C(C)(C)C)cc1 (stereo unspecified),6.4,–
CC(C)(C)C(=O)N1N=CCC1c1ccc(S(C)(=O)=O)cc1 (stereo unspecified),4.1,–
CC(C)(CN)C(=O)N1N=CCC1c1ccccc1 (stereo unspecified),1.4,–
C[C@@H]1C=NN(C(=O)C(C)(C)C)[C@@H]1c1ccccc1,6.5,–
CC(C)(C)C(=O)N1N=CCC1c1cocn1 (stereo unspecified),3,Cmax [2]: 345 ng/mL; AUC(0-inf) [3]: 200 ng·h/mL; Tmax [4]: 5 min
O=C(C1CCN(c2ccncn2)CC1)N1N=CC[C@H]1c1ccccc1,3.2,–
CC(C)(C)C(=O)N1N=CCC1c1cccnc1 (stereo unspecified),3.2,Cmax [2]: 360 ng/mL; AUC(0-inf) [3]: 260 ng·h/mL; Tmax [4]: 5 min
CC(C)(C)C(=O)N1N=CCC1c1cc[nH]n1 (stereo unspecified),2.7,–
CC(C)(C)C(=O)N1N=CCC1c1c[nH]cn1 (stereo unspecified),1.7,–
CC(C)(C)C(=O)N1N=CCC1c1ccncc1 (stereo unspecified),3.2,–
O=C(C1CCCCC1)N1CCC(C(=O)N2N=CCC2c2ccccc2)CC1 (stereo unspecified),5.4,–
N#Cc1cnc(N2CCC(C(=O)N3N=CC[C@H]3c3cc(F)cc(F)c3)CC2)cn1,5.2,AUC(0-inf) [5]: 400 ng·h/mL; Cmax [2]: 73 ng/mL; Vd [6]: 6.1 L/kg; bioavailability [7]: 99%; Tmax [4]: 38 min
CC(C)(CO)C(=O)N1N=CCC1c1ccccc1 (stereo unspecified),3.4,–
O=C(c1ccncc1)N1N=CCC1c1ccccc1 (stereo unspecified),2.7,–
CN1CCC(C2CC=NN2C(=O)C(C)(C)C)CC1 (stereo unspecified),1.4,–
O=C(C1CCN(c2ccccn2)CC1)N1N=CC[C@H]1c1ccccc1,5.1,–

SMILES,chromatographic logD [1],also measured
Cc1nnc(N2CCC(C(=O)N3N=CC[C@H]3c3ccccc3)CC2)o1,3.2,AUC(0-inf) [5]: 800 ng·h/mL; Vd [6]: 1.6 L/kg
O=C(C1CCN(c2ncccn2)CC1)N1N=CC[C@H]1c1ccccc1,4.7,–
CC(C)(C)C(=O)N1CCSC1c1ccccc1 (stereo unspecified),5.6,–
O=C(C1CCCC1)N1N=CCC1c1ccccc1 (stereo unspecified),5.4,–
CC(C)(C)C(=O)N1CCNCC1c1ccccc1 (stereo unspecified),2.5,–
O=C(C1CCN(C(=O)C(F)(F)F)CC1)N1N=CCC1c1ccccc1 (stereo unspecified),4.9,–
CC(C)(C)C(=O)n1nccc1-c1ccccc1,8.3,–
CC(C)(C)C(=O)N1CCOCC1c1ccccc1 (stereo unspecified),4.7,–
O=C(c1c[nH]nn1)N1CCC(C(=O)N2N=CCC2c2ccccc2)CC1 (stereo unspecified),2,AUC(0-inf) [5]: 450 ng·h/mL; Vd [6]: 1.3 L/kg
CC(C)(C)C(=O)N1N=CCC1C1CCCC1 (stereo unspecified),6.7,–
O=C(C1CCCCC1)N1N=CCC1c1ccccc1 (stereo unspecified),5.9,–
CC(C)(C)C(=O)N1N=CCC1C1CCOCC1 (stereo unspecified),4.1,–
O=C(C1CCOCC1)N1N=CCC1c1ccccc1 (stereo unspecified),3.1,Cmax [2]: 95 ng/mL; AUC(0-inf) [3]: 44 ng·h/mL; Tmax [4]: 5 min
CC(=O)N1CCC(C(=O)N2N=CC[C@H]2c2ccccc2)CC1,2.5,AUC(0-inf) [5]: 420 ng·h/mL; Cmax [2]: 795 ng/mL; AUC(0-inf) [3]: 1600 ng·h/mL; solubility thermodynamic at 4 h [8]: 7400 µg/mL; Vd [6]: 1.7 L/kg; Tmax [4]: 30 min
O=C(C1CCOC1)N1N=CCC1c1ccccc1 (stereo unspecified),3,–
Cc1ccc(C2CC=NN2C(=O)C(C)(C)C)cc1F (stereo unspecified),6.6,–
N#Cc1cc(N2CCC(C(=O)N3N=CC[C@H]3c3cc(F)cc(F)c3)CC2)ncn1,5,AUC(0-inf) [5]: 410 ng·h/mL; Cmax [2]: 215 ng/mL; Vd [6]: 4.6 L/kg; bioavailability [7]: 88%; Tmax [4]: 30 min; Kp uu [9]: 2.5; Time [10]: > 24 h; Time [11]: > 24 h
